Results reported in ChEMBL document CHEMBL1152940 (Bioorg Med Chem, 2009).

Columns and labels:
[1] = target: D(2) dopamine receptor (Rattus norvegicus) (UniProt P61169); test: Agonist activity at rat dopamine D2short receptor expressed in CHO-K1 cells assessed as stimulation of [35S]GTPgammaS binding by liquid scintillation counting relative to dopamine; assay type: functional, cell-based
Method in brief: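 Membranes from CHO-K1 cells stably expressing the receptor were prepared by sonication in Tris buffer (pH 7.4, with NaCl, KCl, MgCl2 and EDTA). They were incubated with 0.2 nM [35S]GTPγS, 10 µM GDP and a compound concentration series for 90 min at 25 °C. Samples were filtered on GF/B and washed with ice-cold phosphate buffer before scintillation counting. Curves were fitted by non-linear regression. Means ± SEM come from ≥2 independent experiments, each in duplicate.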

D(1A) dopamine receptor = D(1A) dopamine receptor (Homo sapiens, UniProt P21728); test: Displacement of [3H]SCH23390 from dopamine D1 receptor expressed in Ltk deficient fibroblast cells by liquid scintillation counting; assay type: cell-based
Chain of D(1A) dopamine receptor (P21728 whole entry): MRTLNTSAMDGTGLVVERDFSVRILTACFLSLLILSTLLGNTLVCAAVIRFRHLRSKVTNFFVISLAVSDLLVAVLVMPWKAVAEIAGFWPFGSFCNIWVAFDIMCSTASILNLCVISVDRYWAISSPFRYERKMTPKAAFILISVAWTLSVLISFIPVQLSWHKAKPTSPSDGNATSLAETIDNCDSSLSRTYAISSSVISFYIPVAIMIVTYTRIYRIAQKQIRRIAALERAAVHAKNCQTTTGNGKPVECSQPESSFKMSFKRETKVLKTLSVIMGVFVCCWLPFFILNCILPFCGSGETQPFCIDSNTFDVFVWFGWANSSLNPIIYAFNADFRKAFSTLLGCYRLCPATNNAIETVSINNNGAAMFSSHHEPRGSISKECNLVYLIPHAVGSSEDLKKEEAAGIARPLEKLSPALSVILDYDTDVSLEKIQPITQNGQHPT

D(2) dopamine receptor [2] = target: T1, D(2) dopamine receptor (Rattus norvegicus, UniProt P61169); test: Displacement of [3H]raclopride from rat dopamine D2short receptor expressed in CHO-K1 cells by liquid scintillation counting; assay type: cell-based
T1 sequence (P61169 whole entry): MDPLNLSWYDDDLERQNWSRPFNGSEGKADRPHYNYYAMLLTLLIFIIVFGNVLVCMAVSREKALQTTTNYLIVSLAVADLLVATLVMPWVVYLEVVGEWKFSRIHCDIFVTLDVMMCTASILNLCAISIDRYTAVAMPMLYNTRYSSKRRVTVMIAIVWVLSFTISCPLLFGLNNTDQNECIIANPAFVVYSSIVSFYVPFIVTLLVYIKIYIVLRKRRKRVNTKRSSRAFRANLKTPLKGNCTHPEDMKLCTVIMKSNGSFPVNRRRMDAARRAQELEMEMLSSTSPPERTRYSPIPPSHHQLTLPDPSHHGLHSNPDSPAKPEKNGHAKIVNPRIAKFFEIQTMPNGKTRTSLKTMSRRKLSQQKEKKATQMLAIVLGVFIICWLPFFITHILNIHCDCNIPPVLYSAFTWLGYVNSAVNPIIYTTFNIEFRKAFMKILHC

D(2) dopamine receptor [3] = target: T1, D(2) dopamine receptor; test: Agonist activity at rat dopamine D2short receptor expressed in CHO-K1 cells assessed as stimulation of [35S]GTPgammaS binding by liquid scintillation counting; assay type: functional, cell-based
[4] = Selectivity index, ratio of Ki for dopamine D1 receptor to Ki for rat dopamine D2short receptor

Chain of D(2) dopamine receptor (Rattus norvegicus) (P61169 whole entry): as above

Row | SMILES | Efficacy [1] [%] | Ki (D(1A) dopamine receptor) [nM] | Ki (D(2) dopamine receptor [2]) [nM] | EC50 (D(2) dopamine receptor [3]) [nM] | Ratio Ki [4]
1 | CCCN1CCc2cc(-c3ccccc3)cc3c2[C@H]1Cc1ccc(O)c(O)c1-3 | 100 | 669 | 192 | 577 | 3.5
2 | CN1CCc2cccc3c2[C@H]1Cc1ccc(O)c(O)c1-3 | 58 | – | – | – | –
3 | CCCN1CCc2cc(-c3ccc(O)cc3)cc3c2[C@H]1Cc1ccc(O)c(O)c1-3 | 99 | 94 | 2 | 12 | 47
4 | CCCN1CCc2cc(C)cc3c2[C@H]1Cc1ccc(O)c(O)c1-3 | 65 | 278 | 9.2 | 40 | 30
5 | Cc1cc2c3c(c1)-c1c(ccc(O)c1O)C[C@H]3N(C)CC2 | – | – | – | 43 | –
6 | CCN1CCc2cc(-c3ccc(O)cc3)cc3c2[C@H]1Cc1ccc(O)c(O)c1-3 | 112 | 124 | 1.5 | 8.7 | 83
7 | CCN1CCc2cc(C)cc3c2[C@H]1Cc1ccc(O)c(O)c1-3 | 112 | 1340 | 115 | 480 | 12
8 | CN1CCc2cc(-c3ccccc3)cc3c2[C@H]1Cc1ccc(O)c(O)c1-3 | – | 88 | – | 23 | 7.5
9 | CN1CCc2cc(-c3ccc(O)cc3)cc3c2[C@H]1Cc1ccc(O)c(O)c1-3 | – | 755 | – | 8.5 | 182
10 | CCN1CCc2cc(-c3ccccc3)cc3c2[C@H]1Cc1ccc(O)c(O)c1-3 | 72 | 31 | 14 | 51 | 2.2
